Screening results: PubChem BioAssay, several laboratories
Only some compounds are listed: those with a hit (about 2.3% of all), similar ones and a draw of the others.
p-CIP stab down – compounds decreasing mouse p/CIP protein stability | decrease of EGFP signal, % at 10 µM | Q05BA5 | actives 0.01% (n = 290,000) | F442A p/CIP-EGFP cells, EGFP fluorescence, 16 h;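 active = EGFP signal decrease of at least 30% at 10 µM or well 3 SD below plate mean, unless failing retest; inactive = the rest, including hits failing retest or dose response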
T cell modulator – modulates CD8 T cell binding to vesicles | 2C CD8+ T cell-vesicle binding, flow cytometry; stronger effect = lower value | response (vesicle binding), % at 7 µM | actives 0.068% (n = 330,000) | AID 2052;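 active = response, share of CD8 T cells binding vesicles, and their 90th percentile fluorescence all below set limits, cut at about 80% in these data, passing the limit was not always enough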;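 note: values below 100% mean blocked vesicle binding to the CD8+ T cells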
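System: murine 2C transgenic CD8+ T lymphocytes; also added: QL9-loaded Drosophila micro-vesicles; times: binding 1.5 h at 37 °C; measured by: flow cytometry, PE anti-B7-1 (FL2) versus Alexa647 anti-CD8 (FL8), PFA-fixed; control set: Peptide-free naked vesicles (low) and QL9 vesicles with 0.7% DMSO vehicle (high)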
CHT inh – inhibits the human high affinity choline transporter. Q9GZV3. CHT-expressing cells, membrane potential dye, choline response; stronger effect = lower value. actives 0.86% (n = 310,000). B-score at 10 µM. AID 488975;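 active = B-score over 3 SD under the library average, and starting fluorescence ratio not unusually high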;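 note: choline stimulus applied at its EC90 after an EC20 pre-addition; B-score computed on integrated fluorescence ratio after choline addition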
GPR7 antag – blocks human GPR7 receptor signaling; actives 1.1% (n = 290,000); GPR7-expressing cells, fluorescence antagonist assay; P48145; inhibition, % at 4.4 µM; in the data active = inhibition above about 16%, passing the limit was not always enough;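 note: cells stimulated with the agonist NPW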
Target sequence (P48145 whole entry, looked up): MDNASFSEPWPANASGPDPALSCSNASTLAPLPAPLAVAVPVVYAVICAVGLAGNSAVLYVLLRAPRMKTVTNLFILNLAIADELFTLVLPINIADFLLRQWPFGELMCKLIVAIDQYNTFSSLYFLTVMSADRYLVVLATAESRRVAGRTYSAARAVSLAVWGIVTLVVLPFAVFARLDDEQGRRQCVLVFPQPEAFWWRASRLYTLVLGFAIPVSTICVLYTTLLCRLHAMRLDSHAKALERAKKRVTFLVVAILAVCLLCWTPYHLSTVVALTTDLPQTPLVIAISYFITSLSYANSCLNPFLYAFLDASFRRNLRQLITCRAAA
DSG3 Ab inh – human desmoglein-3 autoantibody binding inhibition; P32926; DSG3-coupled beads, scFv-anti-DSG3-GFP binding, flow cytometry; stronger effect = lower value; binding (percent of control), % at 10 µM; actives 0.48% (n = 310,000); AID 588358;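 active = binding more than 3 SD below its plate's average and above zero; inconclusive = below that plate limit but binding exactly zero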;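 note: hits lower antibody fragment binding to DSG3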
CHT allo act – human CHT allosteric activation; Q9GZV3; CHT-expressing cells, membrane potential dye, choline EC20; stronger effect = higher value; LV-AA mutant CHT in HEK293 cells; B-score at 10 µM; actives 0.49% (n = 310,000); AID 488977;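 active = initial fluorescence not abnormally high and integrated response B-score, plate-corrected, over 3 SD above library mean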
A number is an active result; . = inactive; ? = inconclusive; / = no result shown.

SMILES	p-CIP stab down	T cell modulator	CHT inh	GPR7 antag	DSG3 Ab inh	CHT allo act
COc1cccc(/C=N/NC(=O)C[n+]2ccccc2)c1O	.	.	.	.	.	.
CC(C)CC1C(=O)N(Cc2cn(Cc3ccco3)nn2)CCS(=O)(=O)N1Cc1ccc(-c2cccc(N(C)C)c2)cc1 (centres undefined)	/	/	/	/	.	/
COc1ccc([C@H]2CC(=O)C=C(c3cc4ccccc4s3)C2)cc1OC	/	.	/	/	.	/
C[C@H]1COc2c(N3CCN(C)CC3)c(F)cc3c(=O)c(C(=O)O)cn1c23	.	.	.	.	.	8.9
CCOc1ccc(S(=O)(=O)NC(Cc2cnc[nH]2)C(=O)O)cc1 (centres undefined)	.	.	.	.	8.8	.
CCOC(=O)N1CCN(C(=O)c2ccc(N(Cc3ccc(C)cc3)S(C)(=O)=O)cc2)CC1	.	.	.	.	.	.
O=C1c2cccc(OCC(=O)N3CCCc4ccccc43)c2CCN1Cc1ccccc1	.	.	.	22	.	.
CCOc1ccc(N(C)S(=O)(=O)c2ccc(-c3cc(C)no3)s2)cc1	.	.	.	.	/	.
Cc1nn(-c2ccc([N+](=O)[O-])cc2)c2c1C(c1cccc(Br)c1)N1C(=N2)C(=O)Nc2ccccc21 (centres undefined)	.	.	-6.6	.	.	.
CC(=O)Nc1cccc(NC(=O)CSc2ncc(-c3ccc(Cl)cc3)n2Cc2ccco2)c1	.	.	.	37	.	.
O=C(NCC1CCCO1)c1cccc(S(=O)(=O)Nc2ccccc2Cl)c1 (centres undefined)	/	/	/	/	.	/
Cc1cccc(-c2cnn(-c3cccc([N+](=O)[O-])c3)c2N)c1	.	.	.	.	.	.
CC(C)NC(=O)N(C)C[C@H]1OCc2cnnn2CCCC(=O)N([C@H](C)CO)C[C@H]1C	/	/	/	/	.	/
c1cc2nncn2nc1N1CCCC1	.	.	.	.	.	.
Cc1c(C#N)c2n(c1C)CCCC(=O)N2	/	/	/	/	.	/
Clc1cccc(CSc2nnc(-c3ccccn3)n2Cc2ccco2)c1	.	.	.	21	.	.
Cc1cccc2c3c([nH]c12)CCN(C)C3	.	.	-5.8	.	.	.
Cc1ccc(-c2nn3c(C)nnc3s2)cc1NC(=O)C(C)C	.	.	.	.	82	.
CCOC(=O)c1cc([N+](=O)[O-])c([N+](=O)[O-])cc1NC(C)=O	.	.	-5.9	.	.	.
CCN1CCN(c2nc3c(c(=O)[nH]c(=O)n3C)n2Cc2cccc(C)c2)CC1	/	/	/	/	.	/
COc1cc(OC)c(/C=N/NC(=O)c2ccc(NC(C)=O)cc2)cc1Br	.	/	/	.	74	/
COC(=O)[C@@]1(Cc2ccccc2)[C@H]2C(=O)N(Cc3ccccc3)C(=O)[C@H]2[C@H]2CN=C(SCC3CC3)N21	/	/	/	/	.	/
CC1CCCC(NC(=O)COC(=O)CCC2CCCC2)C1C (centres undefined)	.	.	.	.	45	.
COc1cc(C(=O)Nc2cccc(-c3nc4cc(C)ccc4o3)c2C)cc(OC)c1OC	.	.	.	.	80	.
C=CCCCCCCCCc1nc(SCC(C)=O)n[nH]1	.	.	.	20.3	.	.
SMILES	p-CIP stab down	T cell modulator	CHT inh	GPR7 antag	DSG3 Ab inh	CHT allo act
O=C(N[C@H]1C/C=C\C[C@@H](CC(=O)N(CCO)Cc2ccccc2)C(=O)N2CCC[C@@H]2COC1=O)OCC1c2ccccc2-c2ccccc21	/	0.0	/	/	.	/
C/C(=N\NC(=O)c1nn(C)cc1Cl)c1ccncc1	.	.	.	.	.	.
N#Cc1ccsc1NC(=O)c1ccc(Cl)c([N+](=O)[O-])c1	.	.	-8.74	19.9	.	.
COc1ccc(CN2C(=O)C(CC(=O)NC3CC3)CC(C(=O)N(C)C)=C2C)cc1 (centres undefined)	/	/	/	/	.	/
O=S(=O)(c1ccccc1)N1CCC(O)(CSc2ccccc2)CC1	.	.	.	.	.	.
CCOc1ccc(NC(=O)CN(C)C(=O)C(C)Oc2ccc(Cl)cc2)cc1OCC (centres undefined)	/	/	/	/	.	/
CC(Oc1ccc(Cl)cc1)C(=O)Nc1cccc(S(=O)(=O)N2CCCC2)c1 (centres undefined)	/	/	/	/	.	/
OCCN(Cc1cccnc1)Cc1ccccn1	/	/	/	/	.	/
NS(=O)(=O)c1ccc(CCNc2nc(CN3CCOCC3)nc3sc4c(c23)CCC4)cc1	.	.	.	.	.	.
Cc1cccc(NC(=O)COc2cccc3c2CCNC3=O)c1	/	/	/	/	.	/
Cc1nc(Cl)sc1C(=O)Nc1ccccc1	.	.	.	.	.	.
CCn1c(SCC(=O)Nc2nc3ccccc3s2)nnc1-c1ccc(Br)cc1	.	.	.	.	-18.1	.
